SIAE inh – human SIAE inhibition, primary screen; Q9HAT2; SIAE FP-Rh probe binding, fluorescence polarization; inhibition, % at 9.66 µM; 370,000 tested, 0.69% active; AID 1053197;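 active = inhibition above a cutoff: mean of compounds within the control limits plus 3 SD of those, cut at about 17% in these data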;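 note: 0% = plate median of compound wells and 100% = probe without SIAE protein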
Target sequence (Q9HAT2 whole entry, looked up): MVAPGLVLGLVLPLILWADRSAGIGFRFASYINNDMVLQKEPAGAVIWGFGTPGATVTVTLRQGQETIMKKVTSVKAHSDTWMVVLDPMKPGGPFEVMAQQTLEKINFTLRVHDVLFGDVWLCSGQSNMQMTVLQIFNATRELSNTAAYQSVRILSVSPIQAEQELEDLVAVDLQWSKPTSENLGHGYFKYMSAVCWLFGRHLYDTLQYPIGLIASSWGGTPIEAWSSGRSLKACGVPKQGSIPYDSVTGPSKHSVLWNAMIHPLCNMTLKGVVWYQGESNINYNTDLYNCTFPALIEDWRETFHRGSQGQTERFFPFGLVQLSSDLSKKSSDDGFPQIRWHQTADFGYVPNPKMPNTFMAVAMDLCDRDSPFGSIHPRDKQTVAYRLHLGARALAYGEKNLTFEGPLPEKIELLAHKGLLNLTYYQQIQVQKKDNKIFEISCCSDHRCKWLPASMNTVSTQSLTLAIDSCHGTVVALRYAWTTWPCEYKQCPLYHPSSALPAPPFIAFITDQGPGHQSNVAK
PRMT1 FP inh – blocks human protein arginine methyltransferase 1. AID 652257. inhibition, % at 2.79 µM. Q99873. recombinant PRMT1, activity-based probe fluorescence polarization. 370,000 tested, 1.3% active;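 active = inhibition above about 21% made by adding two undisclosed values, limit read from the data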
ABHD4 inh – ABHD4 (mouse) inhibition, primary FP screen; AID 720543; purified mABHD4, FP-Rh probe fluorescence polarization; inhibition, % at 8.92 µM; 370,000 tested, 0.54% active; Q8VD66;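 active = inhibition exceeding the mean over every tested compound plus 3 SD, cut at about 30% in these data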;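 note: 0% = plate median of compound wells and 100% = S159A mutant with DMSO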
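Test system: mABHD4 protein; Read-out basis: % inhibition; Incubation: 45 min + 60 min at 25 °C; Repeats: single replicate; Technique: fluorescence polarization with parallel and perpendicular emission, 525/598 nm; Compound: 8.92 µM, single dose; Benchmarks: full inhibition S159A mutant plus DMSO, zero as sample-well median.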
TCR CD3 inh – inhibitors of human TCR-CD3 interaction; TAMRA-labeled TCR probe fluorescence, biochemical; inhibition, % at 9.4 µM; 360,000 tested, 0.37% active; AID 651800; in the data active = inhibition above about 19%;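 note: recombinant mutant TCR 2C K166C tagged with TAMRA read by polarization; 0% = receptor in buffer alone and 100% = receptor with positive control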
HTRA1 inhibitor – blocks human HTRA1 serine peptidase | recombinant HTRA1, FP-rhodamine activity-based probe, fluorescence polarization | inhibition, % at 5.96 µM | 340,000 tested, 0.5% active | AID 504803; in the data active = inhibition above about 36%;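 note: 0% = enzyme with DMSO and 100% = wells lacking enzyme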
ATG4B inh – ATG4B (human) cysteine protease inhibition; Q9Y4P1; ATG4B cleavage of LC3-PLA2, NBD-HPC fluorescence, 1 h; inhibition, % at 8.33 µM; 340,000 tested, 0.51% active; in the data active = inhibition above about 40%
mABHD4 conf – confirmation of mouse ABHD4 inhibitors. 1,800 tested, 55% active. shares compounds with ABHD4 inh. inhibition, % at 8.92 µM. purified mABHD4, FP-Rh probe fluorescence polarization;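 active = mean inhibition across replicates above the hit cutoff set in the primary screen, cut at about 30% in these data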;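 note: 0% = wild-type ABHD4 with DMSO and 100% = catalytically dead S159A mutant with DMSO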
Active calls of the source: *; / = no result shown; ! = a repeat was not active. This is a sample that favours compounds with a hit; in the whole collection about 2.9% have one here.

SMILES | SIAE inh | PRMT1 FP inh | ABHD4 inh | TCR CD3 inh | HTRA1 inhibitor | ATG4B inh | mABHD4 conf
COc1cc([N+](=O)[O-])cc(/C=N/NC(=O)C(C)Nc2cccc3ccccc23)c1O (configuration not stated) | 9 | -2 | 33* | 2 | 19 | -2 | 39*
Cc1ccc(Nc2nc(C)cs2)cc1 | 3 | 4 | 0 | 7 | 3 | -10 | /
O=C(O)C1Cn2c(nc3c(c2=O)C2(CCCC2)Cc2ccccc2-3)S1 (configuration not stated) | 2 | -2 | 42* | -1 | 4 | -2 | 42*
O=C1CC(Nc2ccc(N3CCOCC3)cc2)C(=O)N1c1ccccc1F (configuration not stated) | 14 | 17 | 50* | 4 | 16 | -13 | 2
COc1ccc(C2C(C(=O)Nc3ccc(Cl)c(Cl)c3)CCC(=O)N2c2ccc(OC)cc2)cc1 (configuration not stated) | 8 | 0 | 2 | / | / | / | /
O=S(=O)(NCCC(c1ccc(F)cc1)c1ccco1)c1ccccc1 (configuration not stated) | 0 | 0 | -13 | 9 | -26 | 18 | /
COc1cccc(C2CC(c3cccc(NS(C)(=O)=O)c3)=NN2C(=O)c2ccccc2)c1OC (configuration not stated) | -8 | 0 | 34* | 6 | -8 | -15 | 31*
Fc1ccc(NC2CCC23CCC(c2ccccc2)CC3)cc1C(F)(F)F (configuration not stated) | 5 | 1 | -16 | / | / | / | /
N#Cc1ccc(Cn2ccc3ccc(-c4ccc5ccn(C(=O)C6CCCCC6)c5c4)cc32)cc1 | -9 | 4 | 5 | / | / | / | /
O=C(Nc1cccc(Cl)c1)OCCN1CCCC12CCC(c1ccccc1)CC2 (configuration not stated) | 6 | 0 | 6 | / | / | / | /
COc1ccc(NC2CC(=O)N(c3cccc([N+](=O)[O-])c3)C2=O)cc1 (configuration not stated) | 8 | 2 | 2 | 2 | 2 | -11 | /
Cc1ccccc1C(=O)NC1CCCCN(C)C1=O (configuration not stated) | -1 | 2 | -1 | 1 | / | / | /
O=C(CCc1ccccc1)N[C@H]1[C@H](OCc2ccccc2)CCC[C@@]12C(=O)N(Cc1ccccc1)c1ccc(-c3ccsc3)cc12 | -12 | 7 | -11 | / | / | / | /
CN(C)c1ccc(O)c2c1CC1CC3C(N(C)C)C(=O)C(C(N)=O)=C(O)[C@@]3(O)C(=O)C1=C2O (some centres not stated) | 9 | 16 | 60* | 1 | 15 | -2 | 26
CCc1ccccc1N=Nc1c(N)[nH]n(-c2ccccc2)c1=O | 12 | -2 | 34* | / | / | / | 45*
Nc1[nH]n2c(=O)c3c(nc2c1N=Nc1ccc(Cl)cc1)CCCC3 | 7 | -2 | 31* | 3 | 4 | 2 | 34*
COC(=O)[C@]12C[C@H](CC(=O)NCCCN3CCCC3=O)C(=O)N(Cc3cccc4ccccc34)C1=C[C@H](C(C)C)O[C@@H]2C1CC1 | -1 | 2 | 0 | / | / | / | /
N=c1n(CCN2CCCCC2)c2ccccc2n1CC(=O)c1cccs1 | 1 | -4 | 43* | 5 | 2 | -8 | 13
CCOC(=O)C(=O)Nc1nc(-c2ccc3c(c2)CCN3C(=O)C2CC2)c(C)s1 | 0 | -2 | 39* | 6 | -2 | 18 | 19
CC(c1ccccc1)n1cc(C(=O)N2CCCN(Cc3ccccc3)CC2)nn1 (configuration not stated) | 1 | -8 | -6 | / | / | / | /
O=C(O)c1ccc(N2CCN(C(c3ccccc3)c3ccccc3)CC2)c([N+](=O)[O-])c1 | -2 | 4 | 32* | -4 | -4 | 13 | 47*
C=C(C)CN(CC)c1nc(N)c2c(N)nc3c(c2c1C#N)CC(=O)N3C12CC3CC(CC(C3)C1)C2 | 7 | 9 | 36* | 5 | 25 | -2 | 25
Cc1c(CCOC(=O)C2C3CC4CC(C3)CC2C4)sc[n+]1CC(=O)c1ccc(Br)cc1 (configuration not stated) | -1 | -1 | 32*! | -5 | -68 | 13 | 36*
N#Cc1c(N)nc2c3c(sc(=N)c2c1N)NC(=O)CC3c1ccccc1 (configuration not stated) | -2 | 8 | 31* | 17 | 26 | -18 | -77
Cc1csc(NC(=O)c2cccc(Cn3nc(C)c(Br)c3C)c2)n1 | 2 | 3 | 50* | -7 | -44 | 3 | -6
SMILES | SIAE inh | PRMT1 FP inh | ABHD4 inh | TCR CD3 inh | HTRA1 inhibitor | ATG4B inh | mABHD4 conf
O=C(O)c1ccc(N/N=C/c2ccc(-c3cccc(Cl)c3)o2)cc1 | 16 | 4 | 50* | 1 | -6 | 16 | 65*
COc1ccccc1Nc1nc(C)cs1 | 7 | 2 | 4 | 0 | 3 | -7 | /
CCCCNC(=O)OCCCN1CCC2(CCC(c3ccccc3)CC2)C1 (configuration not stated) | 1 | 4 | -4 | / | / | / | /
CC(C(=O)O)N1C(=O)/C(=C/C=C/c2ccco2)SC1=S (configuration not stated) | 5 | 56* | 37* | 2 | 28 | 72* | 15
CC(C)CCN(C)C1CCN(C(=O)Nc2ccccc2)CC1 | -5 | 1 | -4 | / | / | / | /
COc1ccc(NC(=S)Nc2cccc([N+](=O)[O-])c2)cc1 | 3 | -5 | 0 | 6 | 0 | 10 | /
CNC[C@@H](Cc1ccccc1)NC[C@@H](CC1CCCCC1)NCCCc1ccccc1 | 5 | 1 | 38* | 8 | 4 | 8 | 46*
O=C(COC(=O)c1cc(Cl)ccc1[N+](=O)[O-])Nc1cccc2ccccc12 | 16 | 0 | -3 | 3 | -2 | -17 | /
CC(C)CCN(C)C1CCN(C(=O)Nc2ccc(Cl)cc2)CC1 | 0 | -1 | 2 | / | / | / | /
NC(=S)NN=Cc1cc(-c2cccc(N)c2)ccn1 | 0 | 6 | 44* | 0 | 26 | / | 58*
C[C@@H]1CCN(C2CC2)S(=O)(=O)c2c(cccc2N2CCC[C@@H]2CO)O1 | 0 | -4 | 4 | / | / | / | /
O=C1CSc2ccc(C(=O)N3CCCC(C(=O)N4CCN(c5ccc(F)cc5)CC4)C3)cc2N1 (configuration not stated) | 1 | 1 | 1 | / | / | / | /
Cc1ccc(NC(=S)NNC(=O)c2cnccn2)cc1 | 12 | 0 | 52* | / | / | / | 59*
O=C1C2C(C(=O)N1/N=C/c1cc([N+](=O)[O-])c(O)cc1O)C1C=CC2C12CC2 (configuration not stated) | -1 | 2 | 31* | 8 | 18 | 1 | 21
Cc1ccc(S(=O)(=O)Nc2nc3ccc(S(C)(=O)=O)cc3s2)cc1 | -5 | 6 | 1 | 1 | 0 | -6 | /
COc1ccc(CN2CCC(CNC(=O)NC3CCC(C)CC3)CC2)cc1 (configuration not stated) | 4 | 2 | 4 | / | / | / | /
CCN(CCNCC(O)COc1ccccc1C(C)C)c1cccc(C)c1 (configuration not stated) | 3 | -4 | 32* | 3 | 14 | 12 | 41*

Assay outcomes as filed in PubChem BioAssay.
